Rows were chosen to be rich in hits. Some 1% of all compounds tested hit in one or more screens of this group.
PvdQ inh: P. aeruginosa PvdQ acylase inhibitors, primary screen, biochemical, fluorescence, plate reader and imaging, single point; purified PvdQ acylase; AID 488965, 2010; 0.063% of 340,000 active; inhibition, % at 10 µM; in the data active = inhibition above about 30%, passing the limit was not always enough;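 note: 0% = vehicle neutral wells and 100% = reference inhibitor wells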
DNA FID counter: compounds displacing fluorescent DNA intercalator, primary screen, artefact control for HCV NS3 helicase inhibitor project, biochemical, FID fluorescence; inhibition, % at 7.9 µM; 0.17% of 290,000 active; DNA fluorescent intercalator displacement; in the data active = inhibition above about 37%;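 note: 0% = vehicle and 100% = reference compound; higher means more ethidium bromide displaced from hairpin DNA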
IMP-1 inh: IMP-1 metallo-beta-lactamase inhibitors, primary screen, biochemical, epi-absorbance readout, Pseudomonas aeruginosa enzyme | metallo-beta-lactamase IMP-1 (Pseudomonas aeruginosa) | purified IMP-1, nitrocefin hydrolysis, epi-absorbance fluorescence | inhibition, % at 5.6 µM | 0.45% of 290,000 active | AID 1556, 2009;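 active = inhibition above the mean plus 3 SD of all compounds in the same screening run, cut at about 4.5% in these data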;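 note: 0% = IMP-1 with DMSO and 100% = DMSO wells lacking enzyme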
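System – purified recombinant IMP-1 beta-lactamase · Input – IMP-1 dispensed at 0.2 nM · Timing – 15 min preincubation plus 25 min reaction at 25 °C · Signal – Epi-absorbance fluorescence, 480 nm excitation, 530 nm emission · Measure – percent IMP-1 inhibition derived from blank-referenced optical density · Controls – Enzyme-plus-DMSO low control, enzyme-free DMSO high control · Replication – singlicate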
RAD54 branch: inhibitors of human RAD54 branch migration, primary screen, biochemical, fluorescence, single point | AID 602329, 2012 | 0.14% of 360,000 active | DNA repair and recombination protein RAD54-like (Homo sapiens), Q92698 | inhibition, % at 10.4 µM | RAD54 Holliday junction branch migration, FAM/BHQ fluorescence;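 active = mean normalized replicate activity at least 40 and at least half of replicates scoring 40 or more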;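 note: 0% = median of neutral control wells and 100% = median of positive control wells; inhibitors cause a drop in the FAM fluorescence signal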
Target sequence (Q92698 whole entry, looked up): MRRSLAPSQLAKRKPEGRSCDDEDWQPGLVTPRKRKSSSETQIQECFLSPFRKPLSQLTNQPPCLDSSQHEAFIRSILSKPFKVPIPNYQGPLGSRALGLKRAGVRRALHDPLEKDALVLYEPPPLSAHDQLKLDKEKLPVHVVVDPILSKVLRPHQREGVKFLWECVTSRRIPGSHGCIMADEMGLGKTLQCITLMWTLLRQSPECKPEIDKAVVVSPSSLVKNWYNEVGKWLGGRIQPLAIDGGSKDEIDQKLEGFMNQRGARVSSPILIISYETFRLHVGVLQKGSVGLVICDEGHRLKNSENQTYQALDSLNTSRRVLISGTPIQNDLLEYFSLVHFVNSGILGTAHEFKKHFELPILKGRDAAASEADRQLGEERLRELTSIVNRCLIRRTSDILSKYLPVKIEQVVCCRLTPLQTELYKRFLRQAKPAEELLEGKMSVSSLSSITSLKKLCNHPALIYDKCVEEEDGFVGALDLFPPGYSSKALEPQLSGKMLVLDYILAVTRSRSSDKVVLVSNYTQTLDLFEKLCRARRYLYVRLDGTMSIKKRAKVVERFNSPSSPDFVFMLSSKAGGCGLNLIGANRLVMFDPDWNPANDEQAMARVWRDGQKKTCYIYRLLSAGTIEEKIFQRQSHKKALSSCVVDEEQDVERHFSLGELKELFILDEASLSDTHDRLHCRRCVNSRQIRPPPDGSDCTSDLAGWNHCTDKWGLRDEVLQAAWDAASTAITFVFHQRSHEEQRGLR
VIM-2 inhibitor: VIM-2 metallo-beta-lactamase inhibitors, primary screen, biochemical, epi-absorbance readout, Pseudomonas aeruginosa enzyme. 0.89% of 290,000 active. inhibition, % at 5.6 µM. purified VIM-2, nitrocefin hydrolysis, epi-absorbance fluorescence;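 active = inhibition above the mean of all tested compounds plus 3 SD, cutoff set per screening run, cut at about 7.5% in these data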;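 note: red hydrolysis product quenches plate fluorescence so inhibitors raise well fluorescence; 0% = enzyme with DMSO and 100% = DMSO without enzyme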
Numbers without * were called inactive.

For CC(C)(C)CC(=O)Nc1cccc2c1CCCC2 the results were PvdQ inh -8, DNA FID counter -2, IMP-1 inh 6.9*, RAD54 branch 7 and VIM-2 inhibitor -1.
COc1ccc2c(C)c(CCC(=O)NCCCN3CCCC3=O)c(=O)oc2c1C was read as PvdQ inh 6, DNA FID counter -21, IMP-1 inh -3, RAD54 branch -9 and VIM-2 inhibitor -5.
`Nc1nc(Nc2ccccc2F)nc(NCCO)c1[N+](=O)[O-]` gave DNA FID counter 1, IMP-1 inh -2, RAD54 branch 2 and VIM-2 inhibitor -2.
Cc1cc(=O)oc2c(C)c(OC(C)C(=O)NCC(O)c3ccccc3)ccc12 (stereo not given) was read as PvdQ inh -1, DNA FID counter -26, IMP-1 inh 0, RAD54 branch -1 and VIM-2 inhibitor 4.
COc1ccc(CN(C)C[C@H]2OCCCC[C@H](C)Oc3ccc(NC(=O)NC(C)C)cc3C(=O)N([C@@H](C)CO)C[C@@H]2C)cc1 was read as RAD54 branch 3.
For CCOC(=O)c1cc2c(=O)n3ccccc3nc2n(CCOC)c1=NC(=O)c1ccncc1 the results were PvdQ inh -9, DNA FID counter -16, IMP-1 inh -3, RAD54 branch 0 and VIM-2 inhibitor 13*.
`CCOc1ccc(NCc2cccn2-c2nnc(N3CCC(C(=O)NCCCN4CCCCC4CC)CC3)s2)cc1` (stereo not given) gave PvdQ inh -26, DNA FID counter 40*, IMP-1 inh -5, RAD54 branch 25 and VIM-2 inhibitor 1.
CCC(=O)N1[C@@H]2Cn3c(ccc(-c4cncnc4)c3=O)[C@H]1[C@@H](C(=O)N1CCc3ccccc3C1)[C@@H]2CO was read as RAD54 branch -1.
Cc1ccc(C)c2nc3sc(C(=O)O)cc3cc12 was read as PvdQ inh -8, DNA FID counter -17, IMP-1 inh -4 and VIM-2 inhibitor 9.6*.
For O=C1C2C3C=CC(C3)C2C(=O)N1c1ccncc1 (stereo not given) the results were PvdQ inh -12, DNA FID counter 3, IMP-1 inh -2, RAD54 branch 0 and VIM-2 inhibitor 0.
Screening Cn1c(C(=O)N2CCCCCC2)cc2c(=O)n(C)c3ccccc3c21 returned PvdQ inh -14, DNA FID counter -21, IMP-1 inh -2, RAD54 branch 11 and VIM-2 inhibitor 8.2*.
Screening CCN=C1S/C(=C\c2cc(OCC)c(O)cc2Br)C(=O)N1CC returned PvdQ inh 3, DNA FID counter 7, IMP-1 inh -1 and VIM-2 inhibitor 7.8*.
For O=C(c1ccc(-n2cccc2)cc1)N1CCN(Cc2ccccc2)CC1 the results were PvdQ inh 9, DNA FID counter -20, IMP-1 inh -1, RAD54 branch -3 and VIM-2 inhibitor -1.
For Cc1cccc(NC2=NCC(=O)N2Cc2ccccc2)c1 the results were PvdQ inh -3, DNA FID counter -2, IMP-1 inh 8.6*, RAD54 branch -5 and VIM-2 inhibitor -4.
`C[C@H]1CCCCO[C@@H](CN(C)S(=O)(=O)c2ccc(Cl)cc2)[C@@H](C)CN([C@@H](C)CO)C(=O)c2cc(NC(=O)CCC(F)(F)F)ccc2O1` gave RAD54 branch 5.
Screening C[C@@H]1CN([C@@H](C)CO)C(=O)c2cc(NC(=O)CCCN(C)C)ccc2O[C@H]1CN(C)S(=O)(=O)c1ccccc1 returned RAD54 branch -2.
Cn1c(C(=O)NCCCN2CCN(c3ccc(F)cc3)CC2)cc2c(=O)n(C)c3ccccc3c21 was read as PvdQ inh -4 and RAD54 branch 31.
Screening COc1ccc([C@H]2C[C@H]3C(Br)=CC2C(=O)[C@]32CO2)cc1OC returned RAD54 branch -2.
`CCOC(=O)c1ccc2ncc(C(=O)OCC)c(Nc3ccc(N4CCOCC4)cc3)c2c1` gave PvdQ inh 2, DNA FID counter -2, IMP-1 inh -2 and VIM-2 inhibitor -2.
N#CC(c1ccc(Cl)cc1)c1ncc(C(F)(F)F)cc1Cl (stereo not given) was read as PvdQ inh 57*, DNA FID counter -3, IMP-1 inh -2, RAD54 branch 6 and VIM-2 inhibitor -1.
